One test has as its target T1, Integrin beta-7 (Homo sapiens, UniProt P13612+P26010).
T1 sequence (P26010 whole entry): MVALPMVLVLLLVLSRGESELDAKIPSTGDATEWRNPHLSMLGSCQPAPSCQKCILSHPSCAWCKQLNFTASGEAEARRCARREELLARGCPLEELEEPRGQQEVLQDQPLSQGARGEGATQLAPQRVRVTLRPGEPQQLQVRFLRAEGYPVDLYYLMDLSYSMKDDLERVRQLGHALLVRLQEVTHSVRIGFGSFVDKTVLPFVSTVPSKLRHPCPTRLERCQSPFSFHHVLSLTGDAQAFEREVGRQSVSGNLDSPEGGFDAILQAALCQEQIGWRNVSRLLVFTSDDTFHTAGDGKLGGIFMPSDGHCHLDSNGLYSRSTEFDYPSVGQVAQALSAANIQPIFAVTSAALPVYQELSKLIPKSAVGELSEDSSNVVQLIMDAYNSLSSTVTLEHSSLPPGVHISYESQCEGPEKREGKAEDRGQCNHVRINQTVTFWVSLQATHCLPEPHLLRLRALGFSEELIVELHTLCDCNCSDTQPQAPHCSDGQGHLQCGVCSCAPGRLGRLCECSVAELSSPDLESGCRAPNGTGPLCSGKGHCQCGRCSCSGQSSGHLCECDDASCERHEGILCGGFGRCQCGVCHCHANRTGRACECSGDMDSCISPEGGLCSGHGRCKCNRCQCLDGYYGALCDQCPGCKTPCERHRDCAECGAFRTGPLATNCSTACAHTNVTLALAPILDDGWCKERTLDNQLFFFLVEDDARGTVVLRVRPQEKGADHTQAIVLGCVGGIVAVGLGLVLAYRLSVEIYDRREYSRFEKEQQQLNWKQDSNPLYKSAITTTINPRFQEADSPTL
In words: Inhibition of alpha4-beta7 interaction to mucosal addressin cell adhesion molecule-1 (MAdCAM-1) was determined. In kind it is functional. Put shortly: (§1)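 38C13β7 lymphoma cells (α4β7+) labelled with H33342 dye (6 µg/mL), 8 × 10^5 cells/mL in adhesion buffer (Click's RPMI, 1% BSA, 1.0 mM Ca2+/Mg2+). Cells are preincubated with compound 10 min at 37 °C, then adhere 30 min at 37 °C to plates carrying anti-human-IgG-captured MAdCAM-1-IgG from 293T supernatant. Nonadherent cells are removed by inverse centrifugation (50 g, 10 min); readout is fluorimetry; IC50 from curves.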

Test [1] in a line: In vitro inhibition of 38-beta7 (alpha4-beta7) cell adhesion to mucosal addressin cell adhesion molecule-1. In kind it is functional. The method in brief:
as §1

The target of test [2] is Integrin alpha-4/beta-1 (Homo sapiens) (UniProt P05556+P13612). Nature of the test: In vitro inhibition of Jurkat cell (alpha4-beta1) cell adhesion to vascular cell adhesion molecule-1. In kind it is functional, cell-based. The method in brief: (§2)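 Jurkat cells (α4β1+, α4β7−) are Hoechst H33342-labelled (6 µg/mL), then preincubated with compound 10 min at 37 °C at 8 × 10^5 cells/mL. Adhesion runs 30 min at 37 °C to VCAM-IgG (293T transfectant supernatant) captured on donkey anti-human IgG, in RPMI/1% BSA/1 mM Ca2+, Mg2+. Unbound cells are spun off inverted (50 g, 10 min); adhesion is read by fluorescence; IC50 from curves.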

A further test has as its target Integrin beta-1 (Homo sapiens, UniProt P05556). Nature of the test: Inhibition of alpha4-beta1 interaction to vascular cell adhesion molecule-1 (VCAM-1) was determined. The format is functional. Put shortly:
as §2

Chain of Integrin beta-1 (P05556 whole entry): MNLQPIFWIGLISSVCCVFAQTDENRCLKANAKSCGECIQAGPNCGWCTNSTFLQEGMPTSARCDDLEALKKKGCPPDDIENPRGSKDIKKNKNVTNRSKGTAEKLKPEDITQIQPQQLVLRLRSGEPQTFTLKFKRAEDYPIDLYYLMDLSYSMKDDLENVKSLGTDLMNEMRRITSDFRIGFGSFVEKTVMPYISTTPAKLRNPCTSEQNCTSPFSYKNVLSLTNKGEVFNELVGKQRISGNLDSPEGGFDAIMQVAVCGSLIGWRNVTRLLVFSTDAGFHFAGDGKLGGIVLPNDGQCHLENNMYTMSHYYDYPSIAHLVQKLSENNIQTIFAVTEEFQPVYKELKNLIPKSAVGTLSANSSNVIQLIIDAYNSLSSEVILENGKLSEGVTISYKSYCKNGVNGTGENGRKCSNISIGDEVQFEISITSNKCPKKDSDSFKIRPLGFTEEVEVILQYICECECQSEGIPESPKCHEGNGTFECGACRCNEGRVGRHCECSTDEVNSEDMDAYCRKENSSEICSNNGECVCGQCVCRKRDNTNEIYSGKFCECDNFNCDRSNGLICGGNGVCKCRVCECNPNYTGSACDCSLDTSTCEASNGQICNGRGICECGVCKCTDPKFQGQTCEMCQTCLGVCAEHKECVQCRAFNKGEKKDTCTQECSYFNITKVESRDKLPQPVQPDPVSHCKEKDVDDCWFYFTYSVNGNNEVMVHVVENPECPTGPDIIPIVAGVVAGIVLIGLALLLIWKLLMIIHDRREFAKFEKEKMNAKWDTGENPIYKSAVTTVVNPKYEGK

Regarding `CO[C@]12CCCC[C@@]1(OC)OC1[C@H](COCC(C)C)O[C@@H](OCC(=O)O)[C@H](OCc3ccccc3)[C@H]1O2` (stereo in doubt; form 2) [listing 1 of 2 here], inhibition against Integrin beta-7 was half-maximal at 420 µM (IC50). The Adhesion in test [1] came out at 15%.

The compound `CO[C@]12CCCC[C@@]1(OC)OC1[C@H](COCC(C)C)O[C@@H](OCC(=O)O)[C@H](OCc3ccccc3)[C@H]1O2` (stereo in doubt; form 2) [listing 2 of 2 here] registered an Adhesion in test [2] of 77%.

Compound `CO[C@]12CCCC[C@@]1(OC)OC1[C@H](COCC(C)C)O[C@@H](OCC(=O)O)[C@H](OCc3ccccc3)[C@H]1O2` (stereo in doubt; form 1) [listing 1 of 2 here] showed an Adhesion in test [2] of 89%.

With `COC1C(CCC(C)C)O[C@@H](OCC(=O)O)C(OCc2ccccc2)[C@H]1OC` (stereo not given in full), the Adhesion in test [2] and in test [1] was 100% in each case.

For the compound `COC1C(COCC(C)C)O[C@@H](OCC(=O)O)[C@H](OCc2ccccc2)[C@H]1OC` (stereo not given in full), the Adhesion in test [2] and in test [1] was 100% each time.

In test [2], `COC12CCCC[C@]1(OC)O[C@H]1C(O2)C(COC(C)C)O[C@@H](OCC(=O)O)[C@@H]1OCc1ccccc1` (stereo in doubt; form 1) [listing 1 of 2 here] had an Adhesion of 100%.

Turning to `COC1C(COCC(C)C)O[C@@H](OCC(=O)O)C(OCc2ccccc2)[C@H]1OC` (stereo not given in full), the results for the Adhesion in test [2] and in test [1] were 86% and 100%, respectively.

`CO[C@@]12O[C@H]3[C@H](O[C@@]1(OC)c1ccccc1-c1ccccc12)[C@@H](COCC(C)C)OC(OCC(=O)O)[C@H]3OCCO` (stereo not given in full): the Adhesion is 81% in test [2] and 76% in test [1].

With `COC12CCCC[C@]1(OC)O[C@H]1C(O2)C(COC(C)C)O[C@@H](OCC(=O)O)[C@@H]1OCc1ccccc1` (stereo in doubt; form 2) [listing 1 of 2 here], the Adhesion in test [2] was found to be 100%.

As to `COC1C(COC(C)C)O[C@@H](OCC(=O)O)C(OCc2ccccc2)[C@H]1OC` (stereo not given in full), the Adhesion in test [2] stood at 86%; in test [1], 100%.

Regarding `COC1C(COC(C)C)O[C@@H](OCC(=O)O)[C@H](OCc2ccccc2)[C@H]1OC` (stereo not given in full), the Adhesion in test [2] turned out to be 92%; in test [1], 100%.

For `COC1C(CC(C)C)O[C@@H](OCC(=O)O)[C@H](OCc2ccccc2)[C@H]1OC` (stereo not given in full), the Adhesion in test [2] and in test [1] was 100% in each case.

Consider `COC1C(COC(C)C)O[C@@H](OCC(=O)O)C(OCCO)[C@H]1OC` (stereo not given in full), for which the Adhesion in test [2] and in test [1] was 100% each time.

As to `COC1C(COCC(C)C)O[C@@H](OCC(=O)O)[C@H](OCCO)[C@H]1OC` (stereo not given in full), the Adhesion in test [2] and in test [1] was 100% in each case.

For `CC[C@H](C)[C@@H]1NC(=O)[C@H](CCC(N)=O)NC(=O)[C@@H](N)CSSC[C@@H](C(=O)O)NC(=O)[C@@H]2CCCN2C(=O)[C@H](CO)NC(=O)[C@H](CC(=O)O)NC1=O`, half-maximal inhibition against Integrin beta-1 (IC50) was put at 1440 µM.

As to `COC12CCCC[C@]1(OC)O[C@H]1C(O2)C(COC(C)C)O[C@@H](OCC(=O)O)[C@@H]1OCc1ccccc1` (stereo in doubt; form 2) [listing 2 of 2 here], the Adhesion in test [1] came to 76%.

As for `CO[C@]12CCCC[C@@]1(OC)OC1[C@H](COCC(C)C)O[C@@H](OCC(=O)O)[C@H](OCc3ccccc3)[C@H]1O2` (stereo in doubt; form 1) [listing 2 of 2 here], the Adhesion in test [1] stood at 90%.

With `COC1C(CCC(C)C)O[C@@H](OCC(=O)O)[C@H](OCc2ccccc2)[C@H]1OC` (stereo not given in full), the Adhesion in test [2] came out at 97%; in test [1], 100%.

In the case of `CO[C@@]12O[C@@H]3[C@H](OCCO)[C@H](OCC(=O)O)O[C@H](COCC(C)C)[C@H]3O[C@@]1(OC)c1ccccc1-c1ccccc12`, the figures for the Adhesion in test [2] and in test [1] were 82% and 80%, respectively.

`COC12CCCC[C@]1(OC)O[C@H]1C(O2)C(COC(C)C)O[C@@H](OCC(=O)O)[C@@H]1OCc1ccccc1` (stereo in doubt; form 1) [listing 2 of 2 here] yielded an Adhesion in test [1] of 100%.

On to `COC1C(COC(C)C)O[C@@H](OCC(=O)O)[C@H](OCCO)[C@H]1OC` (stereo not given in full), for which the Adhesion in test [2] came out at 98%; in test [1] it was 100%.

As to `CC(C)C[C@H](NC(=O)c1cc2ccccc2cn1)C(=O)N[C@@H](CC(=O)O)C(=O)N[C@H](C(N)=O)[C@@H](C)O`, the Adhesion in test [2] and in test [1] was 10% in each case. Besides, the IC50 (commonly the point on the concentration scale where inhibition reaches its midpoint) against Integrin beta-7 was 280 µM.

`CC[C@H](C)[C@@H]1NC(=O)[C@@H](CCC(N)=O)NC(=O)[C@H](N)CSSC[C@H](C(=O)O)NC(=O)[C@H]2CCCN2C(=O)[C@H](CO)NC(=O)[C@@H](CC(=O)O)NC1=O`: in test [2], the Adhesion stood at 52%.

As to `COC1C(CC(C)C)O[C@@H](OCC(=O)O)C(OCc2ccccc2)[C@H]1OC` (stereo not given in full), the Adhesion in test [2] and in test [1] was 100% in each case.
